Results taken from ChEMBL document CHEMBL1240456, “Synthesis and antimicrobial activity of some new thiazole, thiophene and pyrazole derivatives containing benzothiazole moiety” (2010).
≈ marks a conversion by molar mass, not a printed value.

Experiments:
Format in all cases: functional
Pseudomonas [1] = assay: Antimicrobial activity against Pseudomonas phaseolicola GSPB 2828 after 24 hrs by agar diffusion assay
Method in brief: (§1)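 Filter-paper disks (5 mm) loaded with test solution at 1 mg/mL in DMF, placed on agar seeded with the bacterium, in triplicate. DMF alone served as control. Plates incubated at 37 °C for 24 h. Read-out is the mean diameter of the inhibition zone in mm.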

Pseudomonas [2] = assay: Antimicrobial activity against Pseudomonas phaseolicola GSPB 2828 after 24 hrs by microdilution assay; conditions: GSPB 2828, 24 h
Method in brief: (§2)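 Broth microdilution in Müller-Hinton broth, run only for compounds giving zones >12 mm. Stock at 1000 µg/mL in DMF, then twofold dilutions of 500 down to 3.125 µg/mL. Wells inoculated with 10^6 CFU/mL.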

Staphylococcus aureus [3] = assay: Antimicrobial activity against Staphylococcus aureus ATCC 25923 after 24 hrs by microdilution assay; conditions: ATCC 25923, 24 h; method in brief: as §2
Pseudomonas fluorescens [4] = assay: Antimicrobial activity against Pseudomonas fluorescens S 97 after 24 hrs by agar diffusion assay; method in brief: as §1
Aspergillus fumigatus [5] = assay: Antimicrobial activity against Aspergillus fumigatus after 48 hrs by agar diffusion assay
Streptococcus pyogenes [6] = assay: Antimicrobial activity against Streptococcus pyogenes ATCC 19615 after 24 hrs by microdilution assay; conditions: ATCC 19615, 24 h; method in brief: as §2
Staphylococcus aureus [7] = assay: Antimicrobial activity against Staphylococcus aureus ATCC 25923 after 24 hrs by agar diffusion assay; method in brief: as §1
Fusarium oxysporum [8] = assay: Antimicrobial activity against Fusarium oxysporum after 48 hrs by agar diffusion assay
Aspergillus fumigatus [9] = assay: Antimicrobial activity against Aspergillus fumigatus after 48 hrs by microdilution assay
Method in brief: (§3)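 Broth microdilution in Sabouraud liquid medium, run only for compounds giving zones >12 mm. Stock at 1000 µg/mL in DMF, then twofold dilutions of 500 down to 3.125 µg/mL. Wells inoculated with 10^6 CFU/mL.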

Fusarium oxysporum [10] = assay: Antimicrobial activity against Fusarium oxysporum after 48 hrs by microdilution assay; method in brief: as §3
Streptococcus pyogenes [11] = assay: Antimicrobial activity against Streptococcus pyogenes ATCC 19615 after 24 hrs by agar diffusion assay; method in brief: as §1
Pseudomonas fluorescens [12] = assay: Antimicrobial activity against Pseudomonas fluorescens S 97 after 24 hrs by microdilution assay; conditions: S 97, 24 h; method in brief: as §2

| SMILES | inhibition zone (IZ) (Pseudomonas [1]) | MIC (Pseudomonas [2]) | MIC (Staphylococcus aureus [3]) | inhibition zone (IZ) (Pseudomonas fluorescens [4]) | inhibition zone (IZ) (Aspergillus fumigatus [5]) | MIC (Streptococcus pyogenes [6]) | inhibition zone (IZ) (Staphylococcus aureus [7]) | inhibition zone (IZ) (Fusarium oxysporum [8]) | MIC (Aspergillus fumigatus [9]) | MIC (Fusarium oxysporum [10]) | inhibition zone (IZ) (Streptococcus pyogenes [11]) | MIC (Pseudomonas fluorescens [12]) |
| --- | --- | --- | --- | --- | --- | --- | --- | --- | --- | --- | --- | --- |
| O=C1CSC(CC(=O)Nc2nc3ccccc3s2)=N1 | 14 mm | 100 µg/mL (≈ 343 µM) | 25 µg/mL (≈ 85.8 µM) | 37 mm | 20 mm | 25 µg/mL (≈ 85.8 µM) | 26 mm | 16 mm | 50 µg/mL (≈ 172 µM) | 100 µg/mL (≈ 343 µM) | 25 mm | 6.25 µg/mL (≈ 21.5 µM) |
| O=C(Nc1nc2ccccc2s1)c1c(Nc2ccccc2)n[nH]c1/N=C\c1cn(-c2ccccc2)nc1-c1ccccc1 | 15 mm | 100 µg/mL (≈ 172 µM) | 3.12 µg/mL (≈ 5.38 µM) | 19 mm | 14 mm | 6.25 µg/mL (≈ 10.8 µM) | 44 mm | 26 mm | 100 µg/mL (≈ 172 µM) | 25 µg/mL (≈ 43.1 µM) | 37 mm | 50 µg/mL (≈ 86.1 µM) |
| N#C/C(C(=O)Nc1nc2ccccc2s1)=C1/SC=C(c2ccccc2)N1c1ccccc1 | 14 mm | 100 µg/mL (≈ 221 µM) | 50 µg/mL (≈ 110 µM) | 19 mm | 38 mm | 100 µg/mL (≈ 221 µM) | 19 mm | 15 mm | 6.25 µg/mL (≈ 13.8 µM) | 100 µg/mL (≈ 221 µM) | 15 mm | 50 µg/mL (≈ 110 µM) |
| N#C/C(C(=O)Nc1nc2ccccc2s1)=C1\SCC(=O)N1c1ccccc1 | 15 mm | 100 µg/mL (≈ 255 µM) | 100 µg/mL (≈ 255 µM) | 17 mm | 19 mm | 100 µg/mL (≈ 255 µM) | 15 mm | 14 mm | 50 µg/mL (≈ 127 µM) | 100 µg/mL (≈ 255 µM) | 14 mm | 100 µg/mL (≈ 255 µM) |
| Nc1c(C(=O)Nc2nc3ccccc3s2)sc(=S)n1-c1ccccc1 | 20 mm | 50 µg/mL (≈ 130 µM) | 12.5 µg/mL (≈ 32.5 µM) | 16 mm | 16 mm | 100 µg/mL (≈ 260 µM) | 32 mm | 31 mm | 100 µg/mL (≈ 260 µM) | 12.5 µg/mL (≈ 32.5 µM) | 14 mm | 100 µg/mL (≈ 260 µM) |
| Nc1sc2c(c1C(=O)Nc1nc3ccccc3s1)CCCC2 | 14 mm | 100 µg/mL (≈ 304 µM) | 6.25 µg/mL (≈ 19 µM) | 16 mm | 19 mm | 6.25 µg/mL (≈ 19 µM) | 38 mm | 15 mm | 50 µg/mL (≈ 152 µM) | 100 µg/mL (≈ 304 µM) | 38 mm | 100 µg/mL (≈ 304 µM) |
| Nc1c(C(=O)c2ccccc2)sc(Nc2ccccc2)c1C(=O)Nc1nc2ccccc2s1 | 19 mm | 50 µg/mL (≈ 106 µM) | 6.25 µg/mL (≈ 13.3 µM) | 20 mm |  | 6.25 µg/mL (≈ 13.3 µM) | 38 mm | 14 mm |  | 100 µg/mL (≈ 213 µM) | 37 mm | 50 µg/mL (≈ 106 µM) |
| CCOC(=O)c1sc(Nc2ccccc2)c(C(=O)Nc2nc3ccccc3s2)c1N | 19 mm | 50 µg/mL (≈ 114 µM) | 3.12 µg/mL (≈ 7.13 µM) |  | 31 mm | 6.25 µg/mL (≈ 14.3 µM) | 43 mm | 14 mm | 12.5 µg/mL (≈ 28.5 µM) | 100 µg/mL (≈ 228 µM) | 38 mm |  |
| Nc1[nH]nc(-c2cn(-c3ccccc3)nc2-c2ccccc2)c1C(=O)Nc1nc2ccccc2s1 | 14 mm | 100 µg/mL (≈ 209 µM) | 12.5 µg/mL (≈ 26.2 µM) | 20 mm |  | 6.25 µg/mL (≈ 13.1 µM) | 32 mm | 19 mm |  | 50 µg/mL (≈ 105 µM) | 38 mm | 50 µg/mL (≈ 105 µM) |
| Cc1cc(C)c2c(n1)[nH]n1c(=N)c(C(=O)Nc3nc4ccccc4s3)nnc21 | 15 mm | 100 µg/mL (≈ 256 µM) | 100 µg/mL (≈ 256 µM) | 32 mm | 19 mm | 100 µg/mL (≈ 256 µM) | 14 mm | 26 mm | 50 µg/mL (≈ 128 µM) | 25 µg/mL (≈ 64 µM) | 15 mm | 12.5 µg/mL (≈ 32 µM) |
| Cc1cc(O)n2nc(Nc3ccccc3)c(C(=O)Nc3nc4ccccc4s3)c2n1 | 26 mm | 25 µg/mL (≈ 60 µM) | 25 µg/mL (≈ 60 µM) | 19 mm | 14 mm | 6.25 µg/mL (≈ 15 µM) | 25 mm | 15 mm | 100 µg/mL (≈ 240 µM) | 100 µg/mL (≈ 240 µM) | 37 mm | 50 µg/mL (≈ 120 µM) |
| O=C(Nc1nc2ccccc2s1)c1c(Nc2ccccc2)nn2c(-c3cccs3)ccnc12 | 15 mm | 100 µg/mL (≈ 213 µM) | 100 µg/mL (≈ 213 µM) | 18 mm | 26 mm | 100 µg/mL (≈ 213 µM) | 14 mm | 37 mm | 25 µg/mL (≈ 53.4 µM) | 6.25 µg/mL (≈ 13.3 µM) | 15 mm | 50 µg/mL (≈ 107 µM) |
| O=c1c2c(Nc3ccccc3)n[nH]c2ncn1-c1nc2ccccc2s1 | 38 mm | 6.25 µg/mL (≈ 17.3 µM) | 100 µg/mL (≈ 277 µM) | 15 mm | 15 mm | 100 µg/mL (≈ 277 µM) | 15 mm | 19 mm | 100 µg/mL (≈ 277 µM) | 50 µg/mL (≈ 139 µM) | 15 mm | 100 µg/mL (≈ 277 µM) |
| CC(=O)OCC1=C(C(=O)O)N2C(=O)[C@@H](NC(=O)Cc3cccs3)[C@H]2SC1 [CEPHALOTHIN] | 38 mm | 6.25 µg/mL (≈ 15.8 µM) | 6.25 µg/mL (≈ 15.8 µM) | 37 mm |  | 6.25 µg/mL (≈ 15.8 µM) | 36 mm |  |  |  | 37 mm | 6.25 µg/mL (≈ 15.8 µM) |
| O=C(N[C@H](CO)[C@H](O)c1ccc([N+](=O)[O-])cc1)C(Cl)Cl [CHLORAMPHENICOL] | 37 mm | 6.25 µg/mL (≈ 19.3 µM) | 3.12 µg/mL (≈ 9.67 µM) | 38 mm |  | 3.12 µg/mL (≈ 9.67 µM) | 42 mm |  |  |  | 44 mm | 6.25 µg/mL (≈ 19.3 µM) |
| C[C@@H]1C[C@@H]([C@H](O)CC2CC(=O)NC(=O)C2)C(=O)[C@@H](C)C1 [CYCLOHEXIMIDE] |  |  |  |  | 42 mm |  |  | 43 mm | 3.12 µg/mL (≈ 11.1 µM) | 3.12 µg/mL (≈ 11.1 µM) |  |  |
